# Publication PMC5094435 (Saudi Pharmaceutical Journal : SPJ, 2015)
# Where “and” joins values, the source holds several entries; their conditions need not be identical. Identical values can stand only once.
# Columns and labels:
# [1] = test system: Staphylococcus aureus (MTCC 96); test: Antibacterial activity; assay type: cell-based; settings: MTCC96, read-out: MIC, S. aureus
# Outline: (§1)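 Screened by a standard method against S. aureus MTCC 96, B. subtilis MTCC 121, E. coli MTCC 1652 and P. aeruginosa MTCC 741. Ciprofloxacin was the reference antibiotic. Only compounds active at 100 μg/mL went on to MIC determination.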
# [2] = test system: Escherichia coli (MTCC 1652); test: Antibacterial activity; assay type: cell-based; settings: Escherichia coli, MTCC1652, read-out: MIC, E. coli
# Outline: as §1
# [3] = test system: Pseudomonas aeruginosa (MTCC 741); test: Antibacterial activity; assay type: cell-based; settings: Pseudomonas aeruginosa, MTCC741, read-out: MIC, P. aeruginosa
# Outline: as §1
# [4] = test system: Bacillus subtilis (MTCC 121); test: Antibacterial activity; assay type: cell-based; settings: MTCC121, read-out: MIC, B. subtilis
# Outline: as §1
# Aspergillus niger = test: Antifungal activity; assay type: cell-based; settings: read-out: MIC, A. niger
# Outline: (§2)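 Run by the poison food technique against Aspergillus niger and Aspergillus flavus. Fluconazole was the reference drug.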
# Aspergillus flavus = test: Antifungal activity; assay type: cell-based; settings: read-out: MIC, A. flavus
# Outline: as §2
# [5] = test system: carrageenan induced edema; test: Anti-inflammatory activity, carrageenan induced rat paw edema; assay type: in vivo, Wistar rats; settings: inhibition of edema, rats
# Outline: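 Used the Winter et al. paw oedema method in Wistar rats of either sex (160–200 g), housed six per cage and acclimatised 48 h. Percent inhibition of oedema was calculated at 1, 2, 3 and 4 h. Diclofenac served as the standard drug.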
# [6] = test system: tail immersion (hot water 55 °C); test: Central analgesic activity, tail immersion method; assay type: in vivo, Swiss albino mice; settings: mice, mean ± SEM
# Outline: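 Used the same mice from the writhing test after a washout period. Each mouse was held in a restrainer and the protruding tail (up to 5 cm) was dipped in 55 °C water. Withdrawal time was recorded as reaction time at 1 h and 2 h post-dose. Data are mean ± SEM, analysed by ANOVA followed by Dunnett's t test.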
# [7] = test system: acetic acid induced writhing; test: Peripheral analgesic activity, acetic acid induced writhing method; assay type: in vivo, Swiss Albino mice; settings: mice, mean ± SEM
# Outline: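 Writhing was induced with aqueous acetic acid in Swiss albino mice (20–30 g) of either sex, six per group. % Protection = (Wc − Wt)/Wc × 100, where Wc and Wt are the mean writhing counts of the control and test groups.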
# mucosal damage = test: Acute ulcerogenic activity; assay type: in vivo, Albino rats; settings: rats, mean ± SEM
# Outline: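 Conducted in Albino rats (160–200 g, housed six per cage, acclimatised 48 h) following Cioli et al. Gastric mucosal damage was scored at the end of the study. Ulcerogenic potential (severity index) came from comparing the mean score of each treated group with that of the control rats.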
compound,measurement,setting,value
"O=C1OC(c2ccc(-c3ccccc3)cc2)=CC1=Cc1cc2cc([N+](=O)[O-])ccc2nc1Cl [Compound 5h, 3-[(2-Chloro-6-nitroquinolin-3-yl)methylene]-5-(biphenyl-4-yl)furan-2(3H)-one]",MIC,[1],25 µg/mL
same,MIC,[2],50 µg/mL
same,MIC,[3],> 100 µg/mL
same,MIC,[4],> 100 µg/mL
same,MIC,Aspergillus niger,25 µg/mL
same,MIC,Aspergillus flavus,25 µg/mL
same,% Inhibition ± SEM After 1 h,[5]; after 1 h,73 ± 0.08^∗∗ %
same,% Inhibition ± SEM After 2 h,[5]; after 2 h,58 ± 0.15^∗∗ %
same,% Inhibition ± SEM After 3 h,[5]; after 3 h,50 ± 0.13%
same,Central analgesic activity [tail immersion (reaction time in min)] 1 h,[6]; 1 h after the dosing,4.3 min and 4.3 ± 0.4^∗∗ min
same,Central analgesic activity [tail immersion (reaction time in min)] 2 h,[6]; 2 h after the dosing,6.2 min and 6.2 ± 1.5^∗ min
same,Peripheral analgesic activity (writhing test) No. of writhing,[7],7.6 ± 2.3^∗∗
same,Ulcerogenic activity (severity index),mucosal damage,0.40 ± 0.36
